Results from ChEMBL document CHEMBL4261600 (Eur J Med Chem, 2018).
Active and inactive are the calls of the source. The rule behind the calls is not given here.

Tests used:
CDK9/Cyclin K = CDK9/Cyclin K (Homo sapiens, UniProt P50750); experiment: Inhibition of CDK9/Cyclin K (unknown origin) using PDKtide as substrate incubated at 37 degreeC for 1 hr followed by incubation at room temperature for 5 mins by ADP-Glo reagent based luminescence assay; assay type: protein-complex assay
MV4-11 [1] = experiment: Induction of apoptosis in human MV4-11 cells assessed as decrease in MCL-1 level after 2 hrs by immunoblotting analysis; assay type: functional, cell-based
MV4-11 [2] = experiment: Induction of apoptosis in human MV4-11 cells assessed as decrease in c-MYC level after 2 hrs by immunoblotting analysis; assay type: functional, cell-based
Homo sapiens = organism: Homo sapiens; experiment: Induction of apoptosis in human MEC1 cells assessed as decrease in XIAP level up to 3 uM after 2 hrs by immunoblotting analysis; assay type: functional, cell-based
[3] = Tmax in beagle dog at 2 mg/kg, iv by LC-MS/MS analysis; assay type: ADME, organism-based, Canis lupus familiaris; conditions: in vivo
[4] = biological target: Dual specificity protein kinase CLK4 (Homo sapiens) (UniProt Q9HAZ1); experiment: Binding affinity to wild-type human partial length CLK4 (R135 to K481 residues) expressed in bacterial expression system assessed as remaining unbound target protein level at 1000 nM by Kinomescan method relative to control
Outline: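 KINOMEscan competition binding profile across a panel of 468 kinases and mutants, with the inhibitor tested at a single concentration of 1 μM. Binding is reported as percent of control, meaning signal relative to a DMSO control.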

[5] = biological target: Focal adhesion kinase 1 (Homo sapiens) (UniProt Q05397); experiment: Binding affinity to wild-type human partial length FAK (D402 to R696 residues) expressed in bacterial expression system assessed as remaining unbound target protein level at 1000 nM by Kinomescan method relative to control
[6] = biological target: Tyrosine-protein kinase Fgr (Homo sapiens) (UniProt P09769); experiment: Binding affinity to wild-type human partial length FGR (L233 to T529 residues) expressed in bacterial expression system assessed as remaining unbound target protein level at 1000 nM by Kinomescan method relative to control
[7] = biological target: Rhodopsin kinase GRK1 (Homo sapiens) (UniProt Q15835); experiment: Binding affinity to wild-type human full length GRK1 (M1 to S563 residues) expressed in mammalian expression system assessed as remaining unbound target protein level at 1000 nM by Kinomescan method relative to control
Outline: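 KINOMEscan competition binding panel run at 1 μM inhibitor; binding reported as percent of DMSO control (remaining target bound versus vehicle).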

[8] = biological target: LIM domain kinase 1 (Homo sapiens) (UniProt P53667); experiment: Binding affinity to wild-type human full length LIMK1 (M1 to D647 residues) expressed in bacterial expression system assessed as remaining unbound target protein level at 1000 nM by Kinomescan method relative to control
Outline: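 Single-point competition binding screen across a panel of 468 kinases and mutants, with the inhibitor at 1 μM. Binding is read out as percent of a DMSO control, and targets below 1 percent control were classed as strong binders.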

[9] = biological target: Muscle, skeletal receptor tyrosine-protein kinase (Homo sapiens) (UniProt O15146); experiment: Binding affinity to wild-type human partial length MUSK (M553 to V869 residues) expressed in bacterial expression system assessed as remaining unbound target protein level at 1000 nM by Kinomescan method relative to control
[10] = biological target: Serine/threonine-protein kinase Nek9 (Homo sapiens) (UniProt Q8TD19); experiment: Binding affinity to wild-type human partial length NEK9 (P32 to R328 residues) expressed in bacterial expression system assessed as remaining unbound target protein level at 1000 nM by Kinomescan method relative to control
[11] = biological target: Serine/threonine-protein kinase PAK 2 (Homo sapiens) (UniProt Q13177); experiment: Binding affinity to wild-type human partial length PAK2 (P151 to R525 residues) expressed in bacterial expression system assessed as remaining unbound target protein level at 1000 nM by Kinomescan method relative to control
[12] = system: Phosphatidylinositol 4,5-bisphosphate 3-kinase catalytic subunit alpha isoform (Homo sapiens), P42336 [C420R]; experiment: Binding affinity to human partial length PIK3CA C420R mutant (R108 to N1068 residues) expressed in mammalian expression system assessed as remaining unbound target protein level at 1000 nM by Kinomescan method relative to control
Outline: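 KINOMEscan competition-binding profiling across the panel of 468 kinases and mutants, with inhibitor tested at 1 μM. Binding is expressed as percent of control, with DMSO as the reference control.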

[13] = biological target: Phosphatidylinositol 4,5-bisphosphate 3-kinase catalytic subunit beta isoform (Homo sapiens) (UniProt P42338); experiment: Binding affinity to wild-type human partial length PIK3CB (P118 to S1070 residues) expressed in mammalian expression system assessed as remaining unbound target protein level at 1000 nM by Kinomescan method relative to control
[14] = biological target: Rho-associated protein kinase 2 (Homo sapiens) (UniProt O75116); experiment: Binding affinity to wild-type human partial length ROCK2 (M1 to T431 residues) expressed in mammalian expression system assessed as remaining unbound target protein level at 1000 nM by Kinomescan method relative to control
[15] = biological target: NUAK family SNF1-like kinase 2 (Homo sapiens) (UniProt Q9H093); experiment: Binding affinity to wild-type human partial length SNARK (P22 to A333 residues) expressed in mammalian expression system assessed as remaining unbound target protein level at 1000 nM by Kinomescan method relative to control
[16] = biological target: Proto-oncogene tyrosine-protein kinase Src (Homo sapiens) (UniProt P12931); experiment: Binding affinity to wild-type human partial length SRC (L240 to L536 residues) expressed in bacterial expression system assessed as remaining unbound target protein level at 1000 nM by Kinomescan method relative to control
[17] = biological target: Tyrosine-protein kinase SYK (Homo sapiens) (UniProt P43405); experiment: Binding affinity to wild-type human partial length SYK (D354 to N635 residues) expressed in bacterial expression system assessed as remaining unbound target protein level at 1000 nM by Kinomescan method relative to control
[18] = biological target: TGF-beta receptor type-2 (Homo sapiens) (UniProt P37173); experiment: Binding affinity to wild-type human partial length TGFBR2 (I218 to K567 residues) expressed in bacterial expression system assessed as remaining unbound target protein level at 1000 nM by Kinomescan method relative to control
[19] = biological target: Serine/threonine-protein kinase ULK3 (Homo sapiens) (UniProt Q6PHR2); experiment: Binding affinity to wild-type human partial length ULK3 (M1 to Q290 residues) expressed in mammalian expression system assessed as remaining unbound target protein level at 1000 nM by Kinomescan method relative to control
[20] = biological target: Tyrosine-protein kinase Yes (Homo sapiens) (UniProt P07947); experiment: Binding affinity to wild-type human partial length YES (T257 to L543 residues) expressed in bacterial expression system assessed as remaining unbound target protein level at 1000 nM by Kinomescan method relative to control
Tyrosine-protein kinase Yes (Homo sapiens), sequence (P07947 2-543 limits assumed): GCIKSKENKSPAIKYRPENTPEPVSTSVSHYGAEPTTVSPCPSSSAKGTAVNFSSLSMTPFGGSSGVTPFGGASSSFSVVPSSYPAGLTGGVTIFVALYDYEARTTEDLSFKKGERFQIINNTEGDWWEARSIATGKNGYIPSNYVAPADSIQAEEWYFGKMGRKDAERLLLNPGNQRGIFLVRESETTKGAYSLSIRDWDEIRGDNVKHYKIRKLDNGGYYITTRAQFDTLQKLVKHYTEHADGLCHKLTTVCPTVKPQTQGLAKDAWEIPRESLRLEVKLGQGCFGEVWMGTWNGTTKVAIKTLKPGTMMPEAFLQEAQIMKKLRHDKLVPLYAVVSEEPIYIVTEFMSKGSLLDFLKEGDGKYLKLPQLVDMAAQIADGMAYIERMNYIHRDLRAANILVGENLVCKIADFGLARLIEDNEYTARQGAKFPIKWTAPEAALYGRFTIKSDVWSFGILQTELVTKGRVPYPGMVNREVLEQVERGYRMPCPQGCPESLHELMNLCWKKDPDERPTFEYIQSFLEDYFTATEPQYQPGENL

Proto-oncogene tyrosine-protein kinase Src (Homo sapiens), sequence (P12931 2-536 limits assumed): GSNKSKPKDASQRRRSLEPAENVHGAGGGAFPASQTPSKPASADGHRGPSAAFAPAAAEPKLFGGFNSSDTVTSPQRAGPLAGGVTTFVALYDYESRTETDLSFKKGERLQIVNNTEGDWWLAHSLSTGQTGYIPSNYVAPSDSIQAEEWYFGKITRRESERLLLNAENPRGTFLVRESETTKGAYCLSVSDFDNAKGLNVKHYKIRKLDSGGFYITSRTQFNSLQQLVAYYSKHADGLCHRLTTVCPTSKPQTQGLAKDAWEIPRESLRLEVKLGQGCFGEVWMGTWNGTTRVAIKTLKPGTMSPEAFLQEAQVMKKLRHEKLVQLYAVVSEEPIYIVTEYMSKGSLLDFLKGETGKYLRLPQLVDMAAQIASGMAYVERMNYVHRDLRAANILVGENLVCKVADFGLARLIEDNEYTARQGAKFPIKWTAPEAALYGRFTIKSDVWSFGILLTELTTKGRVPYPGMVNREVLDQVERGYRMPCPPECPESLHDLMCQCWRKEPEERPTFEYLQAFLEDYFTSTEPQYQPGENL
Muscle, skeletal receptor tyrosine-protein kinase (Homo sapiens), sequence (O15146 whole entry, the tested form may be a part): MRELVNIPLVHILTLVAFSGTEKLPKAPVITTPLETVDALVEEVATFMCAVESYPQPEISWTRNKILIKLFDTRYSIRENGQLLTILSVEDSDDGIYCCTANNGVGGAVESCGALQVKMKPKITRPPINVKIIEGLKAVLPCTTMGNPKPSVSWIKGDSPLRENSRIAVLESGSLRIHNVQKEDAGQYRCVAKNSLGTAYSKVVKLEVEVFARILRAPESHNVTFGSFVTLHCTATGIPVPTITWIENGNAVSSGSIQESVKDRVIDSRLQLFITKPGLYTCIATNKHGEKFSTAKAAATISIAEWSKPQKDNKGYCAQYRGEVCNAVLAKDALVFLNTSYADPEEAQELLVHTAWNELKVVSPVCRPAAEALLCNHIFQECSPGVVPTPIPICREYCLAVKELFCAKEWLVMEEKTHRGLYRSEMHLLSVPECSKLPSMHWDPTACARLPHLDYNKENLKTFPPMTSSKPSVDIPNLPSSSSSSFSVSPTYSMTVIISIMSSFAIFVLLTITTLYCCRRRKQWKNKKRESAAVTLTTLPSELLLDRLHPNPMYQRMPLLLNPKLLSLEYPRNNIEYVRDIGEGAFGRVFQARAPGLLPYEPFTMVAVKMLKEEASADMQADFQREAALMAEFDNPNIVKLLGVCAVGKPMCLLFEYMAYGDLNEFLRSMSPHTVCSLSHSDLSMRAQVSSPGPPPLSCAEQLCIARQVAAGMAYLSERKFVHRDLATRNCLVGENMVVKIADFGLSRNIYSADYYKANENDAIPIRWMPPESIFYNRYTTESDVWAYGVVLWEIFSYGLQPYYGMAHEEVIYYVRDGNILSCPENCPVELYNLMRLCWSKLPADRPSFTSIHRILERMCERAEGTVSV
Tyrosine-protein kinase Fgr (Homo sapiens), sequence (P09769 2-529 limits assumed): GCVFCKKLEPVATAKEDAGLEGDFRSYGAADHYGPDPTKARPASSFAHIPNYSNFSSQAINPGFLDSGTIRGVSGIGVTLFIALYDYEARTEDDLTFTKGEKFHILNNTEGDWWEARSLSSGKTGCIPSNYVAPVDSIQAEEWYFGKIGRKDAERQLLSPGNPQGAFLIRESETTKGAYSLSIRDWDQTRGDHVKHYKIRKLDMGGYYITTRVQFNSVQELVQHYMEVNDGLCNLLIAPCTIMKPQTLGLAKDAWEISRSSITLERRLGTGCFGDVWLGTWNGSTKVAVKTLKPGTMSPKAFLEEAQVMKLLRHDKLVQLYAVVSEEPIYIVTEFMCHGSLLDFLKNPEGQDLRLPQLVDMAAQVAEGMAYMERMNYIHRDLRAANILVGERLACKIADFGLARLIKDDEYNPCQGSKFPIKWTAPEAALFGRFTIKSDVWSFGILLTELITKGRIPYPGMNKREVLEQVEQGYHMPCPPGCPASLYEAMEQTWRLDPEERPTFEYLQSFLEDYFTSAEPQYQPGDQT
Phosphatidylinositol 4,5-bisphosphate 3-kinase catalytic subunit beta isoform (Homo sapiens), sequence (P42338 whole entry, looked up, the tested form may be a part, canonical isoform): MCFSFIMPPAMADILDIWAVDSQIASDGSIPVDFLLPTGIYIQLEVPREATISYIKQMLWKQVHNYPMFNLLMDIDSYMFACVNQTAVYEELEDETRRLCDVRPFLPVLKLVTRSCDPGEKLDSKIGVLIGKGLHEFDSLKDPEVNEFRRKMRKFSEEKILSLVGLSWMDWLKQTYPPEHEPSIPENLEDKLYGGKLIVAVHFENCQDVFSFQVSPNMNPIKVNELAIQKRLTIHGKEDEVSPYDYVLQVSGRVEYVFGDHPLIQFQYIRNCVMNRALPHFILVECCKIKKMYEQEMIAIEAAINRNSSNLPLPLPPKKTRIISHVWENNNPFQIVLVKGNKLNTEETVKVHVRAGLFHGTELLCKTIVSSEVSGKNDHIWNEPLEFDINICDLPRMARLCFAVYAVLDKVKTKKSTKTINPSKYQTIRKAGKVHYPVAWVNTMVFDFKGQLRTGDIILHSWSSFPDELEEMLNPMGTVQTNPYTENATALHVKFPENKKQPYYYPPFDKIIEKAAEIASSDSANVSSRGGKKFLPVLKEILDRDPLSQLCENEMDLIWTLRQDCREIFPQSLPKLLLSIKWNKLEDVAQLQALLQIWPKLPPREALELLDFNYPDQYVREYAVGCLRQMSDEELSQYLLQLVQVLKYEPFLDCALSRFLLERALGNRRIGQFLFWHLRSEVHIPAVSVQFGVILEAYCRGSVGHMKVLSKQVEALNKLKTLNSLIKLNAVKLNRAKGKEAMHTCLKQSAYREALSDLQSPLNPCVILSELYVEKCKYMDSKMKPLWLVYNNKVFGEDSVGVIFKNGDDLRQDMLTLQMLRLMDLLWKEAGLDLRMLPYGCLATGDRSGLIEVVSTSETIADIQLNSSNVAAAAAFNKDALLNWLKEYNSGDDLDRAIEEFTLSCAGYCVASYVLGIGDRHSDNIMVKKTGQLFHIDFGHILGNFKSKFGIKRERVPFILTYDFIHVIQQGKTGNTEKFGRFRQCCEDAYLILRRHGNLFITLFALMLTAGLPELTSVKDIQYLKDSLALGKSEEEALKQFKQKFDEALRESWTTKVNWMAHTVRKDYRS
Phosphatidylinositol 4,5-bisphosphate 3-kinase catalytic subunit alpha isoform (Homo sapiens), P42336 [C420R], sequence (P42336 whole entry C420R, the tested form may be a part, canonical isoform): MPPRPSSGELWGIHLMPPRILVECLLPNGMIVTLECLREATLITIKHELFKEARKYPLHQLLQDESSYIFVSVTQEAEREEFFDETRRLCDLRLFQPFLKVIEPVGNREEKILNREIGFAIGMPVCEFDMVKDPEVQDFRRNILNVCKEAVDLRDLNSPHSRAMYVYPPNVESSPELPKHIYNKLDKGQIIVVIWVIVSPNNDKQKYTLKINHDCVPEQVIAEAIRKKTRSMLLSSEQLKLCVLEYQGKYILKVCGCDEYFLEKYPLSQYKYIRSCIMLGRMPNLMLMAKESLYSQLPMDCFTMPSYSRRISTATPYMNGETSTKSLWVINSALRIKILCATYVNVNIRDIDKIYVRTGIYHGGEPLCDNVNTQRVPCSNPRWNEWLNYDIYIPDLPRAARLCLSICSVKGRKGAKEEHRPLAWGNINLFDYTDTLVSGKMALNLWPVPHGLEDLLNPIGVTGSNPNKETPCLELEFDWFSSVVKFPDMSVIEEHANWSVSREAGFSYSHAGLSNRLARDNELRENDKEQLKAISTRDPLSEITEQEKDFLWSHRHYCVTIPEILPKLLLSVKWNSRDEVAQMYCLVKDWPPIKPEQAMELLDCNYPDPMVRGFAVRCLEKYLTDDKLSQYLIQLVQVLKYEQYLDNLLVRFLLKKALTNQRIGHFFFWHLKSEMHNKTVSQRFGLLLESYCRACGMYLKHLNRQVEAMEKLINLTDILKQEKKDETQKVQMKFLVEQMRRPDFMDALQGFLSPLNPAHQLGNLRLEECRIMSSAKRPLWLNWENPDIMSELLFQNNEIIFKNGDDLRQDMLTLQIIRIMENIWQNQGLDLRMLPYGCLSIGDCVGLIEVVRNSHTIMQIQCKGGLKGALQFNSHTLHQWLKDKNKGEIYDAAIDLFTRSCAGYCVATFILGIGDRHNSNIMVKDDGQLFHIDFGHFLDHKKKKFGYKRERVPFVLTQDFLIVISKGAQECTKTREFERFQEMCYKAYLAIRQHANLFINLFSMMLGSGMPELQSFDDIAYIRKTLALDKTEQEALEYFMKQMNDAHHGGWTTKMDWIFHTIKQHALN

## COCCN[C@H]1CC[C@H](Nc2cc(-c3csc(NCC4(C#N)CCOCC4)n3)c(Cl)cn2)CC1
CDK9/Cyclin K
  IC50: 6 nM
MV4-11 [1]
  Activity: Dose-dependent effect
MV4-11 [2]
  Activity: Dose-dependent effect
Homo sapiens
  Activity: inactive
[3]
  Tmax: 1.2 min
[4]
  Activity: 9.2%
[5]
  Activity: 84%
[6]
  Activity: 90%
[7]
  Activity: 84%
[8]
  Activity: 90%
[9]
  Activity: 100%
[10]
  Activity: 89%
[11]
  Activity: 85%
[12]
  Activity: 100%
[13]
  Activity: 100%
[14]
  Activity: 98%
[15]
  Activity: 100%
[16]
  Activity: 89%
[17]
  Activity: 93%
[18]
  Activity: 100%
[19]
  Activity: 100%
[20]
  Activity: 97%
